From ChEMBL document CHEMBL1124901 (J Med Chem, 1990)

Tests used:
[1] = Dissociation constant of the compound; value ranges from 0.81-1.2 nM; type: physicochemical
[2] = molecular target: Dopamine receptor; experiment: In vitro inhibition of [3H]spiperone binding to Dopamine receptor D2 in Macaca nemestrina striatal membranes; set-up: species or system Striatum, Membrane
How it was run: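 Caudate tissue from adult Macaca nemestrina brains, homogenized in ice-cold 50 mM potassium phosphate pH 7.4, washed twice by centrifugation at 30000g and stored at -70 °C. Assay used 25-50 µg protein in 50 mM Tris-HCl, 120 mM NaCl, 5 mM CaCl2, 1 mM MgCl2, pH 7.4, with 0.2 nM [3H]spiperone for 30 min at 37 °C. Bound ligand was collected by filtration and counted by scintillation. Nonspecific binding was defined with 1 µM cis-flupenthixol. Ki was taken from competitive displacement.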

[3] = Partition coefficient (logP); type: physicochemical; settings: octanol/water
[4] = tested on: Rattus norvegicus; experiment: In vivo tissue biodistribution behavior of high specific activity was determined in rat blood at 30 min postinjection of radiolabeled compound; type: ADME, organism-based; settings: 0.5 h
How it was run: (§1)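 Female Sprague-Dawley rats (200-250 g) under light ether anesthesia received 50-100 µCi of the 18F-labelled ligand (>1000 Ci/mmol) in 0.2 mL buffered saline into the femoral vein. Food and water were free until decapitation. Blood was drawn by cardiac puncture and the femur and brain regions were taken. Tissues were weighed and gamma counted. Values are %ID/g, mean ± SD of 4-5 rats.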

[5] = tested on: Rattus norvegicus; experiment: In vivo tissue biodistribution behavior of high specific activity was determined in rat blood at 5 min postinjection of radiolabeled compound; type: ADME, organism-based; how it was run: as §1
[6] = tested on: Rattus norvegicus; experiment: In vivo tissue biodistribution behavior of high specific activity was determined in rat bone at 5 min postinjection of radiolabeled compound; type: ADME, organism-based, Bone element; how it was run: as §1
[7] = tested on: Rattus norvegicus; experiment: In vivo tissue biodistribution behavior of high specific activity was determined in rat cerebellum at 30 min postinjection of radiolabeled compound; type: ADME, organism-based; settings: 0.5 h; how it was run: as §1
[8] = tested on: Rattus norvegicus; experiment: In vivo tissue biodistribution behavior of high specific activity was determined in rat striatum at 5 min postinjection of radiolabeled compound; type: ADME, organism-based; how it was run: as §1
[9] = tested on: Rattus norvegicus; experiment: In vivo tissue biodistribution behavior of high specific activity was determined in rat whole brain at 30 min postinjection of radiolabeled compound; type: ADME, organism-based; settings: 0.5 h; how it was run: as §1
[10] = tested on: Rattus norvegicus; experiment: In vivo tissue biodistribution behavior of high specific activity was determined in rat bone at 30 min postinjection of radiolabeled compound; type: ADME, organism-based, Bone element; settings: 0.5 h; how it was run: as §1
[11] = tested on: Rattus norvegicus; experiment: In vivo tissue biodistribution behavior of high specific activity was determined in rat striatum at 30 min postinjection of radiolabeled compound; type: ADME, organism-based; settings: 0.5 h; how it was run: as §1
[12] = tested on: Rattus norvegicus; experiment: In vivo tissue biodistribution behavior of high specific activity was determined in rat cerebellum at 5 min postinjection of radiolabeled compound; type: ADME, organism-based; how it was run: as §1
[13] = tested on: Rattus norvegicus; experiment: In vivo tissue biodistribution behavior of high specific activity was determined in rat whole brain at 5 min postinjection of radiolabeled compound; type: ADME, organism-based; how it was run: as §1
[14] = tested on: Rattus norvegicus; experiment: In vivo tissue biodistribution behavior of high specific activity was determined in rat cerebellum at 60 min postinjection of radiolabeled compound; type: ADME, organism-based; settings: 1 h; how it was run: as §1
[15] = In vivo tissue biodistribution behavior of high specific activity was determined in whole brain at 60 min postinjection of radiolabeled compound; type: ADME, organism-based; settings: 1 h; how it was run: as §1
[16] = tested on: Rattus norvegicus; experiment: In vivo tissue biodistribution behavior of high specific activity was determined in rat bone at 60 min postinjection of radiolabeled compound; type: ADME, organism-based, Bone element; settings: 1 h; how it was run: as §1
[17] = tested on: Rattus norvegicus; experiment: In vivo tissue biodistribution behavior of high specific activity was determined in rat striatum at 60 min postinjection of radiolabeled compound; type: ADME, organism-based; settings: 1 h; how it was run: as §1
[18] = tested on: Rattus norvegicus; experiment: In vivo tissue biodistribution behavior of high specific activity was determined in rat blood at 60 min postinjection of radiolabeled compound; type: ADME, organism-based; settings: 1 h; how it was run: as §1
[19] = tested on: Rattus norvegicus; experiment: In vivo tissue biodistribution behavior of high specific activity was determined in rat whole brain at 60 min postinjection of radiolabeled compound; type: ADME, organism-based; settings: 1 h; how it was run: as §1

With `CCN1CCC[C@H]1CNC(=O)c1c(O)c(Cl)cc(Cl)c1OC` [RACLOPRIDE] as the compound, how does the Kd [1] read?
The Kd was 0.81 nM.

What does the source list for `COc1c(Cl)cc(Cl)c(O)c1C(=O)NC[C@@H]1CCCN1CCF`?
Ki [2]: 159 nM; logP [3]: 0.55

With `CCCN1CCC[C@H]1CNC(=O)c1c(O)c(Cl)cc(Cl)c1OC` as the compound, how does the Ki [2] read?
Its Ki is 17.3 nM.

What about the logP [3] of the same compound?
Its logP is 1.75.

Which Ki [2] does the source give for `COc1c(Cl)cc(Cl)c(O)c1C(=O)NC[C@@H]1CCCN1CCC(C)F` (stereo not given in full) here?
Its Ki is 2610 nM.

What about the logP [3] of the same compound?
Its logP is 1.5.

Which results are given for `COc1c(Cl)cc(Cl)c(O)c1C(=O)NC[C@@H]1CCCN1CCCF`?
Ki [2]: 130 nM; logP [3]: 1.07

Which Tissue concentration [4] does the source give for `COc1c(Cl)cc(Cl)c(O)c1C(=O)NC[C@@H]1CCCN1CC[18F]` here?
The Tissue concentration was 0.07 % injected dose g-1.

And the Tissue concentration [5]?
Its Tissue concentration is 0.16 % injected dose g-1.

What about the Tissue concentration [6] of the same compound?
The Tissue concentration was 0.2 % injected dose g-1.

And the Tissue concentration [7]?
The Tissue concentration was 0.05 % injected dose g-1.

What about the Tissue concentration [8] of the same compound?
Its Tissue concentration is 0.62 % injected dose g-1.

And the Tissue concentration [9]?
Its Tissue concentration is 0.06 % injected dose g-1.

And the Tissue concentration [10]?
Its Tissue concentration is 0.23 % injected dose g-1.

What about the Tissue concentration [11] of the same compound?
Its Tissue concentration is 0.09 % injected dose g-1.

And the Tissue concentration [12]?
Its Tissue concentration is 0.42 % injected dose g-1.

And the Tissue concentration [13]?
Its Tissue concentration is 0.52 % injected dose g-1.

For `COc1c(Cl)cc(Cl)c(O)c1C(=O)NC[C@@H]1CCCN1CCC[18F]`, which Tissue concentration [4] is on record?
The Tissue concentration was 0.1 % injected dose g-1.

And the Tissue concentration [14]?
Its Tissue concentration is 0.03 % injected dose g-1.

And the Tissue concentration [5]?
The Tissue concentration was 0.26 % injected dose g-1.

What about the Tissue concentration [6] of the same compound?
The Tissue concentration was 0.28 % injected dose g-1.

What about the Tissue concentration [7] of the same compound?
The Tissue concentration was 0.09 % injected dose g-1.

What about the Tissue concentration [15] of the same compound?
The Tissue concentration was 0.04 % injected dose g-1.

What about the Tissue concentration [8] of the same compound?
The Tissue concentration was 1.5 % injected dose g-1.

And the Tissue concentration [9]?
Its Tissue concentration is 0.11 % injected dose g-1.

And the Tissue concentration [10]?
Its Tissue concentration is 0.34 % injected dose g-1.

What about the Tissue concentration [16] of the same compound?
The Tissue concentration was 0.54 % injected dose g-1.

And the Tissue concentration [11]?
Its Tissue concentration is 0.13 % injected dose g-1.

What about the Tissue concentration [12] of the same compound?
The Tissue concentration was 0.98 % injected dose g-1.

And the Tissue concentration [17]?
The Tissue concentration was 0.07 % injected dose g-1.

And the Tissue concentration [18]?
The Tissue concentration was 0.05 % injected dose g-1.

And the Tissue concentration [13]?
The Tissue concentration was 1.16 % injected dose g-1.

Which results are given for `COc1c(Cl)cc(Cl)c(O)c1C(=O)NC[C@@H]1CCCN1CCCCF`?
Ki [2]: 88.5 nM; logP [3]: 1.6

What does the source list for `CCCCN1CCC[C@H]1CNC(=O)c1c(O)c(Cl)cc(Cl)c1OC`?
Ki [2]: 41.1 nM; logP [3]: 2.28

Which Ki [2] does the source give for `COc1c(Cl)cc(Cl)c(O)c1C(=O)NC[C@H]1CCCN1CCC(C)F` (stereo not given in full) here?
The Ki was 2620 nM.

What about the logP [3] of the same compound?
The logP was 1.5.

For `COc1c(Cl)cc(Cl)c(O)c1C(=O)NC[C@@H]1CCCN1CCCC[18F]`, which Tissue concentration [4] is on record?
The Tissue concentration was 0.09 % injected dose g-1.

And the Tissue concentration [14]?
The Tissue concentration was 0.05 % injected dose g-1.

And the Tissue concentration [19]?
Its Tissue concentration is 0.06 % injected dose g-1.

And the Tissue concentration [5]?
Its Tissue concentration is 0.21 % injected dose g-1.

And the Tissue concentration [6]?
The Tissue concentration was 0.22 % injected dose g-1.

What about the Tissue concentration [7] of the same compound?
Its Tissue concentration is 0.08 % injected dose g-1.

What about the Tissue concentration [8] of the same compound?
Its Tissue concentration is 0.87 % injected dose g-1.

What about the Tissue concentration [9] of the same compound?
The Tissue concentration was 0.1 % injected dose g-1.

And the Tissue concentration [10]?
The Tissue concentration was 0.24 % injected dose g-1.

What about the Tissue concentration [16] of the same compound?
The Tissue concentration was 0.39 % injected dose g-1.

And the Tissue concentration [11]?
The Tissue concentration was 0.12 % injected dose g-1.

What about the Tissue concentration [12] of the same compound?
Its Tissue concentration is 0.58 % injected dose g-1.

And the Tissue concentration [17]?
The Tissue concentration was 0.09 % injected dose g-1.

And the Tissue concentration [18]?
The Tissue concentration was 0.06 % injected dose g-1.

And the Tissue concentration [13]?
The Tissue concentration was 0.71 % injected dose g-1.
